Measurements taken from ChEMBL document CHEMBL1146243, “Design, synthesis, and biological evaluation of tricyclic heterocycle-tetraamine conjugates as potent NMDA channel blockers” (Bioorg Med Chem Lett, 2007).

Experiments:
[1] = target: Glutamate NMDA receptor; GRIN1/GRIN2A (Homo sapiens, UniProt Q05586+Q12879); test: Antagonist activity at recombinant NR1/NR2A receptor expressed in Xenopus laevis oocytes; format: functional, cell-based, Oocyte
How it was run: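 Two-electrode voltage clamp of oocytes injected with NR1 plus NR2A cRNA at 1:5 (0.1–4 ng NR1 plus 0.5–20 ng NR2), held at -70 mV. Receptors activated by superfused glycine and glutamate (10 µM). IC50 from concentration–inhibition curves over five or six concentrations; means ± SEM of four oocytes.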

FM3A = test: Cytotoxicity in mouse FM3A cells after 48 hrs; format: functional, cell-based
How it was run: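 FM3A cells (1 × 10⁴) cultured in ES medium with or without various compound concentrations at 37 °C for 48 h. Cells counted with 0.05% Trypan blue. IC50 as mean ± SD of triplicate determinations.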

[2] = target: Glutamate NMDA receptor; GRIN1/GRIN2B (Homo sapiens, UniProt Q05586+Q13224); test: Antagonist activity at recombinant NR1/NR2B receptor expressed in Xenopus laevis oocytes; format: functional, cell-based, Oocyte
Chain of Glutamate NMDA receptor; GRIN1/GRIN2B (Q13224 whole entry, other chains not shown, the tested form may be a part): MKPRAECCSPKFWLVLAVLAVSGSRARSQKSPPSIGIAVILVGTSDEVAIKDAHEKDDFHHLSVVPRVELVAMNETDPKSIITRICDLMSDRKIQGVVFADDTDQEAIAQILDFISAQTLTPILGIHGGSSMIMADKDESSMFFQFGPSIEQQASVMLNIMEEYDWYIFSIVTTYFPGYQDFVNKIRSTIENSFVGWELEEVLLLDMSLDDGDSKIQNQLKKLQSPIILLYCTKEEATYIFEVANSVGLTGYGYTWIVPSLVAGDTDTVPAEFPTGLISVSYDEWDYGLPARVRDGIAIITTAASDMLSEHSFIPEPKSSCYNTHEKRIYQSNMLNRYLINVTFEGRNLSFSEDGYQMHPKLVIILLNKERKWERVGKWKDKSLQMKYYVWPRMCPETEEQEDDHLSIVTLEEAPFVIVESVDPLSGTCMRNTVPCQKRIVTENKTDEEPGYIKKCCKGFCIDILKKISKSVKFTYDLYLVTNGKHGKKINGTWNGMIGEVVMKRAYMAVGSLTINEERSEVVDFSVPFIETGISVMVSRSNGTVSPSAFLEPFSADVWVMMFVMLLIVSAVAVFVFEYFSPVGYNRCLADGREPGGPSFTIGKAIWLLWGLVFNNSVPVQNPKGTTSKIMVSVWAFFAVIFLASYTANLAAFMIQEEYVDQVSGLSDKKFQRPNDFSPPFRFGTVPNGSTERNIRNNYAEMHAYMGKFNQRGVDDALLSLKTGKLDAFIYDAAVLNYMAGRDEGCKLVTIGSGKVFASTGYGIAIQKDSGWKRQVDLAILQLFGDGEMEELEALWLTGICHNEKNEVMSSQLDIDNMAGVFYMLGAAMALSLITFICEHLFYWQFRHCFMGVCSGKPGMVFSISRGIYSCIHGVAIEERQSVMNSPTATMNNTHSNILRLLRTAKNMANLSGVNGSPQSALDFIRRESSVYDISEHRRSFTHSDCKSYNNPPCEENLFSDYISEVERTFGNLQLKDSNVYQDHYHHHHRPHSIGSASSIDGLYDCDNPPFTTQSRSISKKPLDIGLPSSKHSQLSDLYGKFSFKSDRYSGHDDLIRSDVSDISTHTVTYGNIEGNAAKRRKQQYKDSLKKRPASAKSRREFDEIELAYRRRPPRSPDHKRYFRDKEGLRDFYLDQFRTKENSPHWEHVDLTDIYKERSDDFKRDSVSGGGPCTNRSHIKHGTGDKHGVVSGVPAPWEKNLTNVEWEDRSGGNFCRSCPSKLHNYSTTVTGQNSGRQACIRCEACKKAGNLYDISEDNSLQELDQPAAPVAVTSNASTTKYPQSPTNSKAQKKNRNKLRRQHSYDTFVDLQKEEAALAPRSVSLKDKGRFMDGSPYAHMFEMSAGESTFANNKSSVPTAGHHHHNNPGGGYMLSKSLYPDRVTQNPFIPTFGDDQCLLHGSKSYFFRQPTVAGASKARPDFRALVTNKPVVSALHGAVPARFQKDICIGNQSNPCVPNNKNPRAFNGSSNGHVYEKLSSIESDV
How it was run: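 Xenopus oocytes injected with NR1 plus NR2B cRNAs at 1:5 (0.1–4 ng NR1 plus 0.5–20 ng NR2). Two-electrode voltage clamp at −70 mV. Receptors activated by superfused glycine and glutamate (10 µM). IC50 from concentration–inhibition curves using five or six concentrations. Means ± SEM of four oocytes.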

Chain of Glutamate NMDA receptor; GRIN1/GRIN2A (Q12879 whole entry, other chains not shown, the tested form may be a part): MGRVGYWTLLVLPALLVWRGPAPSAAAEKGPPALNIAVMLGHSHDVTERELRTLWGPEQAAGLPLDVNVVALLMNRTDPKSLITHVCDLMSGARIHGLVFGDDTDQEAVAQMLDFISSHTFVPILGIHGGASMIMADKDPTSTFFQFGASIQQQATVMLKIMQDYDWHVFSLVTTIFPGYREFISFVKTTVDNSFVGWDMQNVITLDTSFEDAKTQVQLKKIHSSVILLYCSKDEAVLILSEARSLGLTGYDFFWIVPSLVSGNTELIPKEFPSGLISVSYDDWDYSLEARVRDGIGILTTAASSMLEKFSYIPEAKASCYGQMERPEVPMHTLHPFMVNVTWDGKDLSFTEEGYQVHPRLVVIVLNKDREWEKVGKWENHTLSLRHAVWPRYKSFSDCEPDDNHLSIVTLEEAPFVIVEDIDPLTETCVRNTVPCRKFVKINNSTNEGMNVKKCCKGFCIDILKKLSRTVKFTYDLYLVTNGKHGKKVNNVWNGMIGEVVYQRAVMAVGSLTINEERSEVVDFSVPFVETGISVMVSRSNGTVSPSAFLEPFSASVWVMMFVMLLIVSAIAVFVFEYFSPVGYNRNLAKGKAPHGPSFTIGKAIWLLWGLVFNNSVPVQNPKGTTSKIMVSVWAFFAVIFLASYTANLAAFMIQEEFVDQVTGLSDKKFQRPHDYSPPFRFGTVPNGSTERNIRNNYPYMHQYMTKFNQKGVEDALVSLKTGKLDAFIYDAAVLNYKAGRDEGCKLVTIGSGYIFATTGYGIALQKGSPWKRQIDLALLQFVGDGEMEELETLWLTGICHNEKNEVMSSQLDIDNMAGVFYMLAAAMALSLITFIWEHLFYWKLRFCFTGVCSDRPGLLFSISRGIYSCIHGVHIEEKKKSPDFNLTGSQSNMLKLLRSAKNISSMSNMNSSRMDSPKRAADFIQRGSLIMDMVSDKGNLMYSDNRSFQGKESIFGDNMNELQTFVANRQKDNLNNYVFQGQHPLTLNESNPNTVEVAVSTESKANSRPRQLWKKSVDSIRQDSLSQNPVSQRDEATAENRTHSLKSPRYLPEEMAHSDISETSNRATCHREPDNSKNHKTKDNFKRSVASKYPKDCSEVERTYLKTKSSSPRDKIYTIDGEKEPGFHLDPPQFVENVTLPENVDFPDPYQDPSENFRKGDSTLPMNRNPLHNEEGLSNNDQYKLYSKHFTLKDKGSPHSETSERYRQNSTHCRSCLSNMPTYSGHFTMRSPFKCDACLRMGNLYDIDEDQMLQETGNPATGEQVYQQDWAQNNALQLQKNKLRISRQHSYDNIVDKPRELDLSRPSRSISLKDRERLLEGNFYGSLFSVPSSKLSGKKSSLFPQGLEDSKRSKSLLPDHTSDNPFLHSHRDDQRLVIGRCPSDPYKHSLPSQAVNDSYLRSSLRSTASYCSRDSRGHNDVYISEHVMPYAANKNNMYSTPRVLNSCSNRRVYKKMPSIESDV

Compound | IC50 [1] [nM] | IC50 (FM3A) [nM] | IC50 [2] [nM]
NCCCNCCCCNCCCNC(=O)c1ccc2c(c1)C(=O)c1ccccc1C2=O | 392 | 14900 | 491
NCCCCNCCCNCCCCNC(=O)N1c2ccccc2C=Cc2ccccc21 | 198 | 115000 | 335
NCCCCNCCCCNCCCCNC(=O)N1c2ccccc2C=Cc2ccccc21 |  | 132000 | 293
NCCCNCCCCNCCCNC(=O)N1c2ccccc2CCc2ccccc21 | 958 | 102000 | 442
NCCCCNCCCNCCCCNC(=O)N1c2ccccc2CCc2ccccc21 | 117 | 169000 | 270
NCCCCNCCCCNCCCCNC(=O)N1c2ccccc2CCc2ccccc21 |  | 133000 | 142
NCCCCNCCCNCCCCNC(=O)N1c2ccccc2Sc2ccccc21 | 78 | 32500 | 108
NCCCCNCCCCNCCCCNC(=O)N1c2ccccc2Sc2ccccc21 | 127 | 40400 | 108
NCCCNCCCCNCCCNC(=O)n1c2ccccc2c2ccccc21 | 145 | 31300 | 83
NCCCCNCCCCNCCCCNC(=O)n1c2ccccc2c2ccccc21 | 111 | 84200 | 166
NCCCNCCCCNCCCNC(=O)N1c2ccccc2C=Cc2ccccc21 | 203 | 97600 | 199
NCCCNCCCCNCCCNC(=O)N1c2ccccc2Sc2ccccc21 | 215 | 57100 | 348
NCCCCNCCCNCCCCNC(=O)n1c2ccccc2c2ccccc21 | 211 | 42300 | 189
CC12CC3CC(C)(C1)CC(N)(C3)C2 [MEMANTINE] |  | 147000 | 
